Data published in PubChem BioAssay AID504382 (The Scripps Research Institute Molecular Screening Center, 2011).
Out of some 2,500 compounds screened, about 460 (18%) were called active. These entries were drawn from the full list. Unmarked numbers belong to inactive results.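 The calls were made as follows: active = mean activation above a cutoff of low control average plus 3 SD from the earlier screen (cut at about 12% in these data); inactive = the rest.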

Test: IANBD-channel fluorescence artefacts in buffer – biochemical, artefact control for cardiac RTF calcium sensitizer project, confirmation (AID 504382)
Conditions: IANBD fluorescence interference counterscreen, EC20 Ca2+, at 7.2 µM, stronger effect = higher value, scaled: EC20 calcium 0, EC100 calcium 100
How it was run: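 Technique: fluorescence, 480/540 nm / Medium: MOPS-based buffer with KCl, MgCl2, EGTA, NTA, DTT, pH 7.2 / Probe or stimulus: calcium at EC20 level, 0.472 mM final / Repeats: triplicate wells per compound / Times: 15 min compound exposure at 25 °C / Measure: compound fluorescence interference relative to control well signal range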

SMILES	fluorescence artifact activation
CCN(CC)C(=O)c1ccc(/C=C/c2c[nH]c3ccccc23)[n+](C)c1	0.26%
Cc1nn(C)c(NC(=O)c2ccccc2Cl)c1Cl	18.7% (active)
O=C(O)c1cccc2c1C(=O)c1ccc(N3CCCC3)cc1S2(=O)=O	-0.07%
C=C1CCN(C(CC(C)C)C(=O)OC)S(=O)(=O)c2ccccc21 (centres undefined)	0.08%
CNC(=S)N1N=C(c2ccc(Br)cc2)CC1c1ccc(N(C)C)cc1 (centres undefined)	5.89%
O=C(CSc1ccc(-c2cccs2)nn1)N1CCCCC1	0.91%
CN1CCN(c2ccc(-c3cccc(NC(=O)COc4ccccc4)c3)nn2)CC1	9.37%
CCN1C(=O)/C(=C/c2ccc(N3CCCC3)cc2)NC1=S	0.26%
CC(=O)Nc1ccccc1	-0.1%
CC1CCC(C(C)C)C(OC(=O)Cn2c(-c3ccccc3)[n+](C)c3ccccc32)C1 (centres undefined)	0%
COC(=O)N1CCN(S(=O)(=O)c2ccc(F)cc2)CC1	-0.07%
OC(CNCC1CCCO1)Cn1c2ccc(Br)cc2c2cc(Br)ccc21 (centres undefined)	12.3% (active)
COc1ccc(C)cc1Nc1n[n+](-c2ccccc2)c(-c2cc([N+](=O)[O-])cc(OC)c2O)s1	-0.11%
O=C(c1cnc2ccccc2n1)N1CCN(c2ccc(C(F)(F)F)cn2)CC1	5.21%
CCOC(=O)c1ccc(NC(=O)c2cc3c(C)nn(-c4ccccc4Cl)c3s2)s1	1.59%
N=C1/C(=C\c2coc3ccc(O)cc3c2=O)C(=O)N=C2SC=CN12	-0.02%
CN1CCCN(Cc2cccc3ccccc23)CC1	0.24%
CC(=O)N1C(=O)C(=C2C=C(C)OC(C)=C2)c2ccccc21	21.3% (active)
Cc1ccc2c(c1)[C@H]1[C@H](CO2)[C@H](c2ccccc2)[C@]2(C)C(=O)N(Cc3ccc(F)cc3)CC(=O)N12	0.19%
O=C(NN1C(=O)c2ccccc2NC1c1ccco1)c1ccccc1 (centres undefined)	0.03%

SMILES	fluorescence artifact activation
Cc1cc(C)n2nc(C(=O)N3CCCC(Nc4ccc(C(C)C)cc4)C3)cc2n1 (centres undefined)	2.67%
Cc1ccc(N=Nc2c(O)n(CN3CCOCC3)c3ccccc23)cc1	4.5%
CC(=O)[C@H]1[C@H](C#N)C[C@H]2[C@@H]3CC=C4C[C@@H](O)CC[C@]4(C)[C@H]3CC[C@@]21C	10.9%
Cc1nnc(-c2ccccc2)c(=O)n1/N=C/c1c(O)ccc2ccccc12	0.11%
COc1ccc(N/C=C\C(=O)c2ccc(Br)cc2)cc1OC	15.4% (active)
C[C@H](CO)N1C[C@H](C)[C@@H](CN(C)Cc2ccc(Oc3ccccc3)cc2)Oc2c(NC(=O)C3CC3)cccc2C1=O	20.1% (active)
CN(C)c1ccc(/C=C/c2nc3ccccc3c(=O)n2-c2ccc(C(=O)O)cc2)cc1	0.13%
COc1cc([N+](=O)[O-])ccc1N/C=C/C(=O)c1cccs1	0.6%
COc1ccc(-c2ccc(C3C(C#N)=C(N)Oc4n[nH]c(C)c43)o2)cc1 (centres undefined)	14.3% (active)
CC(=O)Nc1cc(C(=O)NCc2ccco2)ccc1Sc1ccc(F)cc1	18.1% (active)
O=S(=O)(c1ccc(F)cc1)N1CCN(CCOc2ccccc2)CC1	361% (active)
COc1ccc(NC(=O)NS(=O)(=O)c2ccc(C)cc2)cn1	0.39%
COc1cc(OC)c(NC(=O)c2cc3ccccc3cc2O)cc1Cl	0.48%
COC(=O)c1cc2c(C)c(C)c3ccccn3c-2c1C(=O)OC	0.46%
CC1CC(C)CN(C(=O)Cn2c(-c3nonc3N)nc3ccccc32)C1 (centres undefined)	0.07%
COCCN(CCOC)Cc1c(O)ccc2c1O/C(=C\c1ccco1)C2=O	0.11%
CCOc1ccc(CCNC(=O)C2CCCN(S(=O)(=O)N3CCOCC3)C2)cc1OCC (centres undefined)	-0.05%
S=c1[nH]nc(-c2ccc(Cl)cc2)n1-c1ccc2c(c1)OCCO2	31.8% (active)
O=C(Nc1ccccc1)C1CC2CCCC(C1)C2=O (centres undefined)	2.4%
CCOC(=O)/C(=C\C=C1/Sc2ccccc2N1CC)C(C)=O	0.04%

SMILES	fluorescence artifact activation
Cc1ccc(-n2c(C)n[nH]c2=S)cc1	1.66%
N#C/C(=C/c1ccc(N2CCOCC2)o1)C(=O)NC1CCCCC1	-0.06%
Cc1c2ccccc2nc2c(F)c(NCCO)c(F)c(F)c12	42.9% (active)
COc1ccc(/C=C2\Oc3cc(OCC(N)=O)ccc3C2=O)cc1OC	0.06%
CC[C@@]1(O)C(=O)OCc2c1cc1n(c2=O)Cc2cc3c(CN(C)C)c(O)ccc3nc2-1	6.14%
COc1ccc(-c2nn(-c3ccccc3)cc2/C=N/NC(N)=S)cc1OC	8.19%
COc1ccc(Cn2nnc3ccccc32)cc1	0.37%
COc1ccc(NC(=O)CSc2nncc3ccccc23)cc1	0.15%
Cc1cc2nc3c(=O)[nH]c(=O)[nH]c3nc2c([N+](=O)[O-])c1N	0.02%
O=C1/C(=C\c2c(NCCOCCO)nc3ccccn3c2=O)SC(=S)N1Cc1ccco1	31.6% (active)
CCOCCCNC(=S)NCCCNc1nc2c(C)cc(C)cc2cc1C#N	0.14%
CCCN(CCC)S(=O)(=O)c1ccc(C(=O)OCCN2C(=O)c3cccc4c(N5CCOCC5)ccc(c34)C2=O)cc1	4.63%
Cc1cccc(NC(=O)Cn2cnc3ccc(S(=O)(=O)N4CCC(C)CC4)cc3c2=O)n1	3.57%
CC/C(=N/Nc1cccc(C)c1)c1cnnc(SC)n1	3.63%
CC1(C)CC(=O)C(CC2CCCCC2=O)C(=O)C1 (centres undefined)	0.76%
COc1ccccc1CNC(=O)COC(=O)c1cccc(S(=O)(=O)N2CCOCC2)c1	0.16%
Cc1cc(C)c(NC(=S)N(C)C)c(C)c1	31.3% (active)
Cc1ccc(N=C2NC(=O)/C(=C/c3cn(C)c4ccccc34)S2)cc1C	0%
COc1cc(NC(=O)[C@@H]2CCCN2S(=O)(=O)c2cccc3cccnc23)cc(OC)c1OC	0.18%
